In ChEMBL document CHEMBL1142097, “EthA, a common activator of thiocarbamide-containing drugs acting on different mycobacterial targets” (Antimicrob Agents Chemother, 2007):
In brackets after ≈: the same amount, converted by molar mass.

Experiments:
[1] = Drug metabolizing activity of Mycobacterium bovis BCG recombinant ethA expressed in Escherichia coli; assay type: ADME; settings: mycobacterium tuberculosis variant bovis bcg
Outline: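 N-terminal His6-tagged EthA expressed in E. coli (1 mM IPTG, 22°C, 24 h), Ni2+ affinity-purified with bound FAD. Drug incubated at 37°C for 1 h in 50 mM Tris-HCl pH 7.4, 100 mM KCl, 200 μg/ml BSA, 4 mM NADPH, 8 μg EthA.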

[2] = system: Mycobacterium tuberculosis variant bovis BCG; experiment: Antimycobacterial activity against Mycobacterium bovis BCG Pasteur with pMV261 vector; assay type: functional
Outline: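 Agar MIC on Middlebrook 7H9 or 7H11 with OADC (ADC substituted for isoxyl-type drugs) plus graded drug levels; serial 10-fold dilutions of actively growing culture plated, incubated 37°C for 10–14 days; MIC = lowest concentration blocking 99% of growth. Recombinant Pasteur strains selected with 25 μg/ml kanamycin; ethR::hyg mutant carries a hygromycin-marked transposon in ethR.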

Row | SMILES | Activity [1] [µmol/min/mg] | MIC [2] [µg/mL]
1 | CC(C)CCOc1ccc(NC(=S)Nc2ccc(OCCC(C)C)cc2)cc1 [TIOCARLIDE] | 7.56 | 0.25 (≈ 0.624 µM)
2 | CC(C)CCSc1ccc(NC(=S)Nc2ccc(SCCC(C)C)cc2)cc1 | 7.37 | 40 (≈ 92.4 µM)
3 | COc1ccc(/C(C)=N/NC(N)=S)cc1 |  | 0.25 (≈ 1.12 µM)
4 | NC(=S)N/N=C/c1cccnc1 [NICOTHIAZONE] |  | 10 (≈ 55.5 µM)
5 | CC(=O)Nc1ccc(/C=N/NC(N)=S)cc1 [AMITHIOZONE] |  | 0.5 (≈ 2.12 µM)
6 | CCc1cc(C(N)=S)ccn1 [ETHIONAMIDE] |  | 2 (≈ 12 µM)
